Experimental data: ChEMBL document CHEMBL1138564, “Microwave-induced synthesis and anti-microbial activities of 7,10,11,12-tetrahydrobenzo[c]acridin-8(9H)-one derivatives” (2009)
≈ marks a conversion by molar mass, not a printed value. Calls of active or inactive are those of the source. No cut-off for these calls is given here.

Assays:
Escherichia coli = test: Antimicrobial activity against Escherichia coli NCIM 2065 at 500 ug/disk after 24 hrs by disk diffusion method; type: functional; details: for zone of inhibition at 500 µg/disc: NCIM 2065, 24 h, read-out: DIZ
Method in brief: (§1)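 Disc diffusion on Mueller–Hinton agar. 100 µl of bacterial suspension at 10⁸ CFU/ml is spread on the plate. Discs carry test compounds at two loadings, dissolved in DMSO; DMSO alone serves as negative control. Ofloxacin disc is the positive reference. Plates are incubated at 37 °C for 24 h, and the inhibition zone diameter is measured.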

Bacillus subtilis = test: Antimicrobial activity against Bacillus subtilis NCIM 2063 at 500 ug/disk after 24 hrs by disk diffusion method; type: functional; details: for zone of inhibition at 500 µg/disc: NCIM 2063, 24 h, read-out: DIZ; method in brief: as §1
Salmonella typhimurium [1] = test: Antimicrobial activity against Salmonella Typhimurium NCIM 2501 at 1000 ug/disk after 24 hrs by disk diffusion method; type: functional, Salmonella enterica subsp. enterica serovar Typhimurium; details: for zone of inhibition at 1000 µg/disc: Salmonella enterica, NCIM 2501, 24 h, read-out: DIZ; for diameter of the inhibition zone (DIZ): Salmonella enterica subsp. enterica serovar Typhimurium
Method in brief: (§2)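 Disc diffusion. 100 µl of bacterial suspension at 10⁸ CFU/ml was spread on Mueller–Hinton agar. Discs loaded with test compound dissolved in DMSO were placed on the lawn, with a DMSO-only disc as negative control. Plates were incubated at 37 °C for 24 h, and the inhibition zone diameter was measured.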

Salmonella typhimurium [2] = test: Antimicrobial activity against Salmonella Typhimurium NCIM 2501 at 500 ug/disk after 24 hrs by disk diffusion method; type: functional, Salmonella enterica subsp. enterica serovar Typhimurium; details: for zone of inhibition at 500 µg/disc: Salmonella enterica, NCIM 2501, 24 h, read-out: DIZ; for diameter of the inhibition zone (DIZ): Salmonella enterica subsp. enterica serovar Typhimurium; method in brief: as §2
Staphylococcus [3] = test: Antimicrobial activity against Staphylococcus albus NCIM 2178 at 500 ug/disk after 24 hrs by disk diffusion method; type: functional; details: for zone of inhibition at 500 µg/disc: NCIM 2178, 24 h, read-out: DIZ; method in brief: as §2
Aspergillus flavus = test: Antimicrobial activity against Aspergillus flavus NCIM 902 at 500 ug/disk after 72 hrs by disk diffusion method; type: functional; details: NCIM 902, 72 h, read-out: DIZ
Method in brief: (§3)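 Disc diffusion on Sabouraud's dextrose agar. 100 µl of fungal suspension at 10⁶ CFU/ml is spread on the plate. Discs carry test compounds at two loadings in DMSO; DMSO alone is the negative control. Clotrimazole disc is the positive reference. Plates are incubated at 27 °C for 72 h, and the zone of inhibition diameter is measured.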

Aspergillus parasiticus = test: Antimicrobial activity against Aspergillus parasiticus NCIM 904 at 500 ug/disk after 72 hrs by disk diffusion method; type: functional; details: NCIM 904, 72 h, read-out: DIZ; method in brief: as §3
Klebsiella aerogenes [4] = test: Antimicrobial activity against Klebsiella aerogenes NCIM 2239 at 500 ug/disk after 24 hrs by disk diffusion method; type: functional; details: for zone of inhibition at 500 µg/disc: NCIM 2239, 24 h, read-out: DIZ; method in brief: as §1
Pseudomonas aeruginosa [5] = test: Antimicrobial activity against Pseudomonas aeruginosa NCIM 2200 at 500 ug/disk after 24 hrs by disk diffusion method; type: functional; details: for zone of inhibition at 500 µg/disc: NCIM 2200, 24 h, read-out: DIZ; method in brief: as §2
Aspergillus fumigatus = test: Antimicrobial activity against Aspergillus fumigatus NCIM 902 after 72 hrs by serial dilution method; type: functional; details: NCIM 902, 72 h
Method in brief: (§4)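 MIC by broth dilution in Sabouraud's dextrose broth, only for fungi sensitive in disc diffusion. Two-fold serial dilutions of compounds are made in 1 ml broth per tube, range 3.9 to 1000. Inoculated tubes are incubated at 27 °C for 72 h.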

Lipomyces lipofer = test: Antimicrobial activity against Lipomyces lipofer NCIM 3252 after 72 hrs by serial dilution method; type: functional; details: NCIM 3252, 72 h; method in brief: as §4
Klebsiella aerogenes [6] = test: Antimicrobial activity against Klebsiella aerogenes NCIM 2239 after 24 hrs by serial dilution method; type: functional; details: NCIM 2239, 24 h
Method in brief: (§5)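 Broth dilution MIC in nutrient broth, run only for organisms found sensitive in disc diffusion. Compounds are two-fold serially diluted in 1 ml sterile broth per tube, spanning 3.9 to 1000. Inoculated tubes are incubated at 37 °C for 24 h.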

Salmonella typhimurium [7] = test: Antimicrobial activity against Salmonella Typhimurium NCIM 2501 after 24 hrs by serial dilution method; type: functional, Salmonella enterica subsp. enterica serovar Typhimurium; details: Salmonella enterica, NCIM 2501, 24 h
Bacillus cereus = test: Antimicrobial activity against Bacillus cereus NCIM 2155 after 24 hrs by serial dilution method; type: functional; details: NCIM 2155, 24 h; method in brief: as §5
Aspergillus niger [8] = test: Antimicrobial activity against Aspergillus niger NCIM 1196 at 500 ug/disk after 72 hrs by disk diffusion method
Aspergillus niger [9] = test: Antimicrobial activity against Aspergillus niger NCIM 1196 at 1000 ug/disk after 72 hrs by disk diffusion method
Staphylococcus [10] = test: Antimicrobial activity against Staphylococcus albus NCIM 2178 after 24 hrs by serial dilution method; type: functional; details: NCIM 2178, 24 h
Proteus vulgaris = test: Antimicrobial activity against Proteus vulgaris NCIM 2027 after 24 hrs by serial dilution method; type: functional; details: NCIM 2027, 24 h; method in brief: as §5
Penicillium chrysogenum = test: Antimicrobial activity against Penicillium chrysogenum NCIM 707 after 72 hrs by serial dilution method; type: functional; details: NCIM 707, 72 h; method in brief: as §4
Pseudomonas aeruginosa [11] = test: Antimicrobial activity against Pseudomonas aeruginosa NCIM 2200 after 24 hrs by serial dilution method; type: functional; details: NCIM 2200, 24 h; method in brief: as §5
[12] = system: Rhodococcus corynebacterioides; test: Antimicrobial activity against Corynebacterium rubrum NCIM 2252 after 24 hrs by serial dilution method; type: functional; details: Rhodococcoides corynebacterioides, NCIM 2252, 24 h; method in brief: as §5

Row | SMILES | zone of inhibition at 500 µg/disc (Escherichia coli) | zone of inhibition at 500 µg/disc (Bacillus subtilis) | zone of inhibition at 1000 µg/disc (Salmonella typhimurium [1]) | zone of inhibition at 500 µg/disc (Salmonella typhimurium [2]) | diameter of the inhibition zone (DIZ) (Staphylococcus [3]) | zone of inhibition at 500 µg/disc (Aspergillus flavus) | zone of inhibition at 500 µg/disc (Aspergillus parasiticus) | diameter of the inhibition zone (DIZ) (Klebsiella aerogenes [4]) | diameter of the inhibition zone (DIZ) (Pseudomonas aeruginosa [5]) | MIC (Aspergillus fumigatus) | MIC (Lipomyces lipofer) | MIC (Klebsiella aerogenes [6]) | MIC (Salmonella typhimurium [7]) | MIC (Bacillus cereus) | diameter of the inhibition zone (DIZ) (Aspergillus niger [8]) | diameter of the inhibition zone (DIZ) (Aspergillus niger [9]) | zone of inhibition at 500 µg/disc (Klebsiella aerogenes [4]) | MIC [12] | also measured
1 | CC1(C)CC(=O)C2=C(C1)Nc1c(ccc3ccccc13)C2c1ccccc1Cl (centres undefined) | 7 mm | 7 mm | 13 mm | 10 mm | inactive | 8 mm | 8 mm | inactive | inactive | 125 µg/mL (≈ 322 µM) | 125 µg/mL (≈ 322 µM) | 125 µg/mL (≈ 322 µM) | 31.2 µg/mL (≈ 80.4 µM) | 31.2 µg/mL (≈ 80.4 µM) | inactive | inactive | – | – | –
2 | CC1(C)CC(=O)C2=C(C1)Nc1c(ccc3ccccc13)C2c1cccc([N+](=O)[O-])c1 (centres undefined) | 10 mm | 9 mm | 13 mm | 10 mm | – | 9 mm | 10 mm | – | – | 62.5 µg/mL (≈ 157 µM) | 62.5 µg/mL (≈ 157 µM) | 31.2 µg/mL (≈ 78.3 µM) | 15.6 µg/mL (≈ 39.2 µM) | 15.6 µg/mL (≈ 39.2 µM) | inactive | inactive | 8 mm | 125 µg/mL (≈ 314 µM) | zone of inhibition at 500 µg/disc (Staphylococcus [3]): 7 mm; zone of inhibition at 500 µg/disc (Pseudomonas aeruginosa [5]): 7 mm; MIC (Staphylococcus [10]): 125 µg/mL (≈ 314 µM); MIC (Proteus vulgaris): 125 µg/mL (≈ 314 µM); MIC (Penicillium chrysogenum): 62.5 µg/mL (≈ 157 µM); MIC (Pseudomonas aeruginosa [11]): 125 µg/mL (≈ 314 µM)
3 | O=C1CCCC2=C1C(c1cccc(Cl)c1)c1ccc3ccccc3c1N2 (centres undefined) | 7 mm | 8 mm | – | – | inactive | 9 mm | 12 mm | inactive | inactive | 31.2 µg/mL (≈ 86.7 µM) | – | 125 µg/mL (≈ 347 µM) | – | – | inactive | inactive | – | 125 µg/mL (≈ 347 µM) | diameter of the inhibition zone (DIZ) (Salmonella typhimurium [1]): inactive; diameter of the inhibition zone (DIZ) (Salmonella typhimurium [2]): inactive
4 | CC1(C)CC(=O)C2=C(C1)Nc1c(ccc3ccccc13)C2c1ccccc1 (centres undefined) | 7 mm | 8 mm | 10 mm | 9 mm | inactive | 9 mm | 7 mm | inactive | inactive | 62.5 µg/mL (≈ 177 µM) | – | – | 62.5 µg/mL (≈ 177 µM) | 31.2 µg/mL (≈ 88.3 µM) | inactive | inactive | – | – | –
5 | CC1(C)CC(=O)C2=C(C1)Nc1c(ccc3ccccc13)C2c1cccc(Cl)c1 (centres undefined) | 7 mm | – | 10 mm | 8 mm | inactive | 9 mm | 11 mm | inactive | inactive | 62.5 µg/mL (≈ 161 µM) | 125 µg/mL (≈ 322 µM) | 125 µg/mL (≈ 322 µM) | 62.5 µg/mL (≈ 161 µM) | 62.5 µg/mL (≈ 161 µM) | inactive | inactive | – | 125 µg/mL (≈ 322 µM) | diameter of the inhibition zone (DIZ) (Bacillus subtilis): inactive; MIC (Penicillium chrysogenum): 62.5 µg/mL (≈ 161 µM)
6 | O=C1CCCC2=C1C(c1ccccc1Cl)c1ccc3ccccc3c1N2 (centres undefined) | – | 7 mm | – | – | inactive | 7 mm | 8 mm | inactive | inactive | 62.5 µg/mL (≈ 174 µM) | – | – | – | – | inactive | inactive | – | 125 µg/mL (≈ 347 µM) | diameter of the inhibition zone (DIZ) (Escherichia coli): inactive; diameter of the inhibition zone (DIZ) (Salmonella typhimurium [1]): inactive; diameter of the inhibition zone (DIZ) (Salmonella typhimurium [2]): inactive
7 | CC1(C)CC(=O)C2=C(C1)Nc1c(ccc3ccccc13)C2c1ccccc1O (centres undefined) | – | – | 11 mm | 10 mm | inactive | 9 mm | 10 mm | – | inactive | – | – | 62.5 µg/mL (≈ 169 µM) | 31.2 µg/mL (≈ 84.4 µM) | 62.5 µg/mL (≈ 169 µM) | inactive | inactive | 7 mm | – | diameter of the inhibition zone (DIZ) (Escherichia coli): inactive; diameter of the inhibition zone (DIZ) (Bacillus subtilis): inactive
8 | CC1(C)CC(=O)C2=C(C1)Nc1c(ccc3ccccc13)C2c1ccc(Cl)cc1 (centres undefined) | 7 mm | 8 mm | 11 mm | 9 mm | – | 7 mm | 12 mm | – | – | 125 µg/mL (≈ 322 µM) | – | 62.5 µg/mL (≈ 161 µM) | 31.2 µg/mL (≈ 80.4 µM) | 15.6 µg/mL (≈ 40.2 µM) | inactive | inactive | 8 mm | 62.5 µg/mL (≈ 161 µM) | zone of inhibition at 500 µg/disc (Staphylococcus [3]): 7 mm; zone of inhibition at 500 µg/disc (Pseudomonas aeruginosa [5]): 7 mm; MIC (Staphylococcus [10]): 125 µg/mL (≈ 322 µM); MIC (Proteus vulgaris): 62.5 µg/mL (≈ 161 µM); MIC (Pseudomonas aeruginosa [11]): 62.5 µg/mL (≈ 161 µM)
